Reference: ChEMBL document CHEMBL1130287, “Potent and selective non-benzodioxole-containing endothelin-A receptor antagonists” (J Med Chem, 1997)

Legend:
[1] = target: T1, Endothelin receptor type B (Sus scrofa, UniProt P35463); experiment: Binding affinity towards endothelin B receptor in porcine cerebellar tissue using [125I]-ET-1 as radioligand.
T1 sequence (P35463 whole entry): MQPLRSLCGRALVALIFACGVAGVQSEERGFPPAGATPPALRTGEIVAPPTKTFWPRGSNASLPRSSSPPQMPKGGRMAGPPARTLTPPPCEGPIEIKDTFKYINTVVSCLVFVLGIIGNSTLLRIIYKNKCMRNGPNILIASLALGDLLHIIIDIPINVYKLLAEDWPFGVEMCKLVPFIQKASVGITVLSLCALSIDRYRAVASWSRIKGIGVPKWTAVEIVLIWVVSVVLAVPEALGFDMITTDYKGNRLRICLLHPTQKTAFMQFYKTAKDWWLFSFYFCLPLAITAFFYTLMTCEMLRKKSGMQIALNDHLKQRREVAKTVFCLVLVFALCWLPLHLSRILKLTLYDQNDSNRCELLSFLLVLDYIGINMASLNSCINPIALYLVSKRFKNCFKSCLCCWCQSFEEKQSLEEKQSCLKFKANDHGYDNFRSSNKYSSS
Method in brief: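 Membranes from porcine cerebellar tissue (ETB), kept at 4 °C and stored in Tris/NaCl/MgCl2 buffer pH 7.4 with protease inhibitors. Bound and free separated by glass-fiber filtration. Nonspecific binding measured with 1 μM ET-1.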

Endothelin-1 receptor = target: T2, Endothelin-1 receptor (Rattus norvegicus, UniProt P26684); experiment: Binding affinity towards endothelin A receptor in prolactin secreting rat pituitary cells using [125I]ET1 as radioligand.; assay type: cell-based, Pituitary gland cell
T2 sequence (P26684 whole entry): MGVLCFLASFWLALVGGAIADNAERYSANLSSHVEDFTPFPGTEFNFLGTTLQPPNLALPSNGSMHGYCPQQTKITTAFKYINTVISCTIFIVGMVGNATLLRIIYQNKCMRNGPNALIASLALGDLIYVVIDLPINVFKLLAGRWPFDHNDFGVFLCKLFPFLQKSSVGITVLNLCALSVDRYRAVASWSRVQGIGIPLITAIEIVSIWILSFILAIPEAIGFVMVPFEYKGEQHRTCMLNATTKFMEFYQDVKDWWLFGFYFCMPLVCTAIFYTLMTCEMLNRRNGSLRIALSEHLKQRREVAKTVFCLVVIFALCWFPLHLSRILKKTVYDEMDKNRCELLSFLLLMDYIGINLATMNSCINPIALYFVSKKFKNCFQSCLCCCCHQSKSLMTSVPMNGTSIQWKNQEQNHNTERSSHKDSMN
Method in brief: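 Membranes from rat MMQ pituitary cells (predominantly ETA), kept at 4 °C and stored in Tris/NaCl/MgCl2 buffer pH 7.4 with protease inhibitors. Bound ligand separated by vacuum filtration on glass fiber. Nonspecific binding defined with 1 μM ET-1.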

[2] = Time taken to decrease the plasma concentration to half of the maximum concentration when compound was administered intravenously in rats; assay type: ADME, organism-based; conditions: rat, iv
Method in brief: (§1)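 Male Sprague–Dawley rats, n = 4 per group. Vehicle: ethanol:propylene glycol:D5W (20:30:50) with 1 mol equiv NaOH. Dosing: 5 mg/kg iv jugular bolus, or 10 mg/kg oral gavage. Tail-vein plasma sampled 0.1 (iv only) to 12 h and analyzed by HPLC after extraction. Trapezoidal AUC extrapolated to infinity. F from dose-corrected oral versus iv AUC.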

[3] = Area under curve was determined in portal blood of rat when administered intradermally; assay type: ADME, organism-based; parameters: concentration or dose not given beside the values; conditions: in the assay text read “intraduodenally” for “intradermally”
Method in brief: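 Male Sprague–Dawley rats (~225 g), fasted overnight and anesthetized with inactin (100 mg/kg ip). Pylorus ligated; carotid and portal vein catheterized. Intraduodenal dose 10 mg/kg at t = 0. Portal blood drawn at 10, 30 and 60 min; drug measured by HPLC-UV at 226 nm against plasma standards (0.01–50 μg/mL). AUC calculated by trapezoidal rule.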

[4] = Maximum concentration of compound in plasma administered orally to rats; assay type: ADME, organism-based; parameters: route oral; conditions: rat, po; method in brief: as §1
[5] = Area under curve was determined in carotid blood of rat when administered intraduodenally; parameters: concentration or dose not given beside the values
[6] = Oral bioavailability in rat; assay type: ADME, organism-based; conditions: in vivo; method in brief: as §1

SMILES	IC50 [1] [nM]	IC50 (Endothelin-1 receptor) [nM]	half-life [2] [h]	AUC [3] [ng·h/mL]	Cmax [4] [ng/mL]	AUC [5] [ng·h/mL]	bioavailability [6] [%]
CCCN(C)C(=O)CN1C[C@H](c2ccc3c(c2)CCO3)[C@@H](C(=O)O)[C@@H]1c1ccc(OC)cc1	19000	130					
CCCCN(CCCC)C(=O)CN1C[C@H](c2ccc3c(c2)CCO3)[C@@H](C(=O)O)[C@@H]1c1ccc(OC)cc1	2600	0.6	1.1	8830	1500	3000	33
CCCN(C)C(=O)CN1C[C@H](c2ccc(OC)c(OC)c2)[C@@H](C(=O)O)[C@@H]1c1ccc(OC)cc1	31000	730					
CCCN(C)C(=O)CN1C[C@H](c2ccc(OC)cc2OC)[C@@H](C(=O)O)[C@@H]1c1ccc(OC)cc1	72000	407					
CCCCN(CCCC)C(=O)CN1C[C@H](c2ccc(OC)cc2OC)[C@@H](C(=O)O)[C@@H]1c1ccc(OC)cc1	48000	3.7					
CCCCN(CCCC)C(=O)CN1C[C@H](c2ccc3ccoc3c2)[C@@H](C(=O)O)[C@@H]1c1ccc(OC)cc1	5000	0.7	4.7	9000	4700	6170	38
CCCCN(CCCC)C(=O)CN1C[C@H](c2ccc3occc3c2)[C@@H](C(=O)O)[C@@H]1c1ccc(OC)cc1	5100	0.5	3.2	4000	1600	2330	39
CCCN(C)C(=O)CN1C[C@H](c2ccc(F)c(F)c2)[C@@H](C(=O)O)[C@@H]1c1ccc(OC)cc1	35000	310					
CCCN(C)C(=O)CN1C[C@H](c2ccc3c(c2)OCC3)[C@@H](C(=O)O)[C@@H]1c1ccc(OC)cc1	6400	137					
CCCCN(CCCC)C(=O)CN1C[C@H](c2ccc(F)c(F)c2)[C@@H](C(=O)O)[C@@H]1c1ccc(OC)cc1	17000	1.5					
CCCCN(CCCC)C(=O)CN1C[C@H](c2cccnc2)[C@@H](C(=O)O)[C@@H]1c1ccc(OC)cc1	> 100000	930					
CCCCN(CCCC)C(=O)CN1C[C@H](c2ccc(OC)cc2)[C@@H](C(=O)O)[C@@H]1c1ccc(OC)cc1	4100	1.3					
CCCCN(CCCC)C(=O)CN1C[C@H](c2ccc3c(c2)OCCO3)[C@@H](C(=O)O)[C@@H]1c1ccc(OC)cc1		0.8					
CCCN(C)C(=O)CN1C[C@H](c2ccc3c(c2)OCCO3)[C@@H](C(=O)O)[C@@H]1c1ccc(OC)cc1	35000	130					
CCCCN(CCCC)C(=O)CN1C[C@H](c2ccc(F)cc2)[C@@H](C(=O)O)[C@@H]1c1ccc(OC)cc1	77000	14					
CCCN(C)C(=O)CN1C[C@H](c2ccc3cc[nH]c3c2)[C@@H](C(=O)O)[C@@H]1c1ccc(OC)cc1	35000	5100					
CCCN(C)C(=O)CN1C[C@H](c2ccccc2)[C@@H](C(=O)O)[C@@H]1c1ccc(OC)cc1	> 100000						
CCCN(C)C(=O)CN1C[C@H](c2ccc3ccccc3c2)[C@@H](C(=O)O)[C@@H]1c1ccc(OC)cc1	25000	2300					
CCCN(C)C(=O)CN1C[C@H](c2ccc3c(c2)CCC3)[C@@H](C(=O)O)[C@@H]1c1ccc(OC)cc1	11000	310					
CCCCN(CCCC)C(=O)CN1C[C@H](c2ccc3c(c2)OCC3)[C@@H](C(=O)O)[C@@H]1c1ccc(OC)cc1	960	1	4.7	12200	4000	6170	68
CCCN(C)C(=O)CN1C[C@H](c2ccc3ccoc3c2)[C@@H](C(=O)O)[C@@H]1c1ccc(OC)cc1	13000	258					
CCCCN(CCCC)C(=O)CN1C[C@H](c2cccc(F)c2)[C@@H](C(=O)O)[C@@H]1c1ccc(OC)cc1	16000	5					
CCCN(C)C(=O)CN1C[C@H](c2cccc(OC)c2)[C@@H](C(=O)O)[C@@H]1c1ccc(OC)cc1		1700					
CCCN(C)C(=O)CN1C[C@H](c2cccc3occc23)[C@@H](C(=O)O)[C@@H]1c1ccc(OC)cc1	34000						
CCCN(C)C(=O)CN1C[C@H](c2ccc(OC)cc2)[C@@H](C(=O)O)[C@@H]1c1ccc(OC)cc1	16000	176					
CCCCN(CCCC)C(=O)CN1C[C@H](c2ccc3c(c2)CCC3)[C@@H](C(=O)O)[C@@H]1c1ccc(OC)cc1		1.5					
CCCN(C)C(=O)CN1C[C@H](c2cccc3ccccc23)[C@@H](C(=O)O)[C@@H]1c1ccc(OC)cc1	32000	2300					
CCCCN(CCCC)C(=O)CN1C[C@H](c2cccc3occc23)[C@@H](C(=O)O)[C@@H]1c1ccc(OC)cc1	11000	2					
CCCCN(CCCC)C(=O)CN1C[C@H](c2ccc3c(c2)OCO3)[C@@H](C(=O)O)[C@@H]1c1ccc(OC)cc1			3.5	10700	3200	5830	68
